The target of assay [1] is Mu-type opioid receptor (Rattus norvegicus, UniProt P33535). Nature of the assay: Inhibition of [3H]DAMGO radioligand binding to rat brain opioid receptor mu 1. A digest of the protocol: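 Rat brain membranes labelled with [3H]DAMGO (1-3 nM). Incubation 4 h at 25 °C in 50 mM Tris-HCl pH 7.4 with protease inhibitor cocktail. Nonspecific binding with 20 μM levallorphan. 8-10 drug concentrations, run twice. Dilutions in 10 mM Tris-HCl pH 7.4 with 1 mg/mL BSA. IC50 from curve fitting.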
Mu-type opioid receptor (Rattus norvegicus, UniProt P33535), sequence (P33535 whole entry): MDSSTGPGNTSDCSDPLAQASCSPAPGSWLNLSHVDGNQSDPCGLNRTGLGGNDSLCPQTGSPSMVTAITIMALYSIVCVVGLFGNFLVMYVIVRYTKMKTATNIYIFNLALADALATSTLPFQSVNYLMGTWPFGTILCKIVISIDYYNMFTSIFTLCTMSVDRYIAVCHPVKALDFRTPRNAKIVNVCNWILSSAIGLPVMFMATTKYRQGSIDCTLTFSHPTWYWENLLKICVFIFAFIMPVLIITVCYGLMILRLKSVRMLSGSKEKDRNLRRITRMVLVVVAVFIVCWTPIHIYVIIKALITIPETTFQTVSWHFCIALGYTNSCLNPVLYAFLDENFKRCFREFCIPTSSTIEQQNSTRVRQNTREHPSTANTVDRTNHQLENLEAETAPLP

In assay [2] the target is T1, Kappa-type opioid receptor (Cavia porcellus, UniProt P41144). Nature of the assay: Inhibition of [3H]U-69593 radioligand binding to Guinea pig opioid receptor kappa 1.
T1 sequence (P41144 whole entry): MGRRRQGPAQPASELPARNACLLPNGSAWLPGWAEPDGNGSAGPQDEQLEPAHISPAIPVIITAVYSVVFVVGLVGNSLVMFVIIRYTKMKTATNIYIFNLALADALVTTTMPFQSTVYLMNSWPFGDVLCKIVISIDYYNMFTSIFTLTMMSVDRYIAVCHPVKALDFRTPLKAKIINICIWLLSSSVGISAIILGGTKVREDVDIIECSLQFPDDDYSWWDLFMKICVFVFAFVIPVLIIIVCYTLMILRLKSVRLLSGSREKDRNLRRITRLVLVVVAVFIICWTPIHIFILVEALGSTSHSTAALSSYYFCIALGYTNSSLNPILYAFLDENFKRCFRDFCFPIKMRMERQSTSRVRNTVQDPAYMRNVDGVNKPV
The target of assay [3] is Delta-type opioid receptor (Rattus norvegicus, UniProt P33533). Nature of the assay: Inhibition of [3H]DADLE radioligand binding to rat brain opioid receptor delta 1.
Delta-type opioid receptor (Rattus norvegicus, UniProt P33533), sequence (P33533 whole entry): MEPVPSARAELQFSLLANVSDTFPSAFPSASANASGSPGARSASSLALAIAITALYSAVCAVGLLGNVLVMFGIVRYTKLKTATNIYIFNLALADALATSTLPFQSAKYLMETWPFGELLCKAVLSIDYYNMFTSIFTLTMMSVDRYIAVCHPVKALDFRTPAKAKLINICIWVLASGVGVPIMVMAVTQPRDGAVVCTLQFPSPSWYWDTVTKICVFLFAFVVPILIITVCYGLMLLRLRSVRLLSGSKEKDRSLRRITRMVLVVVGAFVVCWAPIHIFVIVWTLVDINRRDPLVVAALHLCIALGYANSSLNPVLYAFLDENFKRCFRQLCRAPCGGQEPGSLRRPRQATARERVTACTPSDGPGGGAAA
Assay [4] deals with T1, Kappa-type opioid receptor. In words: Inhibition of [3H]-U-69,593 radioligand binding to Guinea pig Opioid receptor kappa 1; not determined. A digest of the protocol: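 Guinea pig brain membranes depleted of μ and δ sites by pretreatment with irreversible ligands BIT and FIT, labelled with [3H]-U69,593 (1.2-2.3 nM). Incubation 4-6 h at 25 °C in 50 mM Tris-HCl pH 7.4 with protease inhibitor cocktail and 1 μg/mL captopril. Nonspecific binding with 1 μM U69,593. 8-10 drug concentrations, run twice. IC50 from curve fitting.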

For assay [5], the target named is Mu-type opioid receptor (Cavia porcellus, UniProt P97266). In words: The opioid activity against the mu-receptor in the isolated guinea pig ileum(GPI). Format: tissue-based. A digest of the protocol: (§1)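 Electrically stimulated contractions of male ICR mouse vas deferens (25-40 g mice) and male Hartley guinea pig ileum longitudinal muscle myenteric plexus strips (250-500 g animals). Tissues held in 37 °C oxygenated Krebs bicarbonate (Mg-free for MVD) at 1 g tension (0.5 g for MVD). Percent inhibition is the contraction height in the 1 min before agonist versus at maximal inhibition. IC50 from nonlinear least squares fit over 2-4 tissues.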
Mu-type opioid receptor (Cavia porcellus, UniProt P97266), sequence (P97266 whole entry): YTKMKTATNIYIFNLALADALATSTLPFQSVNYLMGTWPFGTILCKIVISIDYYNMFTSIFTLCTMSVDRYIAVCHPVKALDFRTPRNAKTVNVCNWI

In assay [6] the target is Opioid receptors; mu & delta (Rattus norvegicus) (UniProt P33533+P33535). In words: Selectivity as the ratio of IC50 value against mu receptor to that of delta receptor. Type of assay: protein assay.
Opioid receptors; mu & delta (Rattus norvegicus), sequence (P33533 whole entry, looked up): as the sequence (P33533 whole entry) above
Opioid receptors; mu & delta (Rattus norvegicus), sequence (P33535 whole entry, looked up): as the sequence (P33535 whole entry) above
The target in assay [7] is Delta-type opioid receptor (Mus musculus, UniProt P32300). In words: (§2) Opioid activity against delta-receptor of isolated mouse vas deferens(MVD) at 30 uM. A digest of the protocol:
as §1

Assay [8] deals with Delta-type opioid receptor (Mus musculus) (UniProt P32300). The assay is described as §2. A digest of the protocol: as §1
Delta-type opioid receptor (Mus musculus), sequence (P32300 whole entry): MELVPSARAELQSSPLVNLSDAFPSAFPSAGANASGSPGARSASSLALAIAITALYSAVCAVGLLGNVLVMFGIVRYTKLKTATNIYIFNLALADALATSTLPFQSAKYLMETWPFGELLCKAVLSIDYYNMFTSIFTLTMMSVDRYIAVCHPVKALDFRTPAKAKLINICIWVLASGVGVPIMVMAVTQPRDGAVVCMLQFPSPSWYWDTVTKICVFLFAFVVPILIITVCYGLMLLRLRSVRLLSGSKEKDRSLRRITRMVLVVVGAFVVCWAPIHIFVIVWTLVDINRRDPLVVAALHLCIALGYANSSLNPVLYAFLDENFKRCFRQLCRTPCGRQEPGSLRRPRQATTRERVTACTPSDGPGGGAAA

Several values for one entry are separate records, joined by “and”; a condition that tells them apart may be missing. Identical values can stand only once.

Delta-type opioid receptor (Mus musculus, UniProt P32300), sequence (P32300 whole entry): as above

Turning to `CN1CCC2(c3cccc(O)c3)CC(=O)CC1C2` (stereo in doubt; 13) [listing 1 of 2 here], the IC50 in assay [1] stood at 21.2 nM; in assay [2], 2030 nM; in assay [3], 720 nM.

`CC(C)C[C@@H](NC(=O)[C@H](Cc1ccccc1)NC(=O)CNC(=O)[C@@H](C)NC(=O)[C@@H](N)Cc1ccc(O)cc1)C(=O)O` [DADLE]: the IC50 in assay [4] turned out to be 1.71 nM; in assay [5] it was 28.8 nM.

Consider `Oc1cccc(C23CCN(CC4CC4)C(Cc4[nH]c5ccccc5c42)C3)c1` (stereo not drawn), for which the IC50 in assay [1] stood at 180 nM; in assay [2], 934 nM; in assay [3], 84.1 nM. The Selectivity in assay [6] amounted to 2.14.

Regarding `CN1CCC2(c3cccc(O)c3)CC1Cc1[nH]c3ccccc3c12` (stereo not drawn), the 50% inhibitory concentration (IC50) is 1390 nM and 347 nM in assay [7]; 21.4 nM and 29.8 nM in assay [1]; greater than 1000 nM in assay [2]; 1940 nM and 2070 nM in assay [5].

Consider `Oc1cccc(C23CCN(CCc4ccccc4)C(Cc4[nH]c5ccccc5c42)C3)c1` (stereo not drawn) [listing 1 of 2 here], for which the IC50 is 50.6 nM in assay [1], greater than 1000 nM in assay [2] and 5.7 nM in assay [3].

Take `CN1CCC2(c3cccc(O)c3)CC1Cc1[nH]c3ccc4ccccc4c3c12` (stereo not drawn): the IC50 in assay [1] was greater than 1000 nM; in assay [2], greater than 1000 nM; in assay [3], greater than 10000 nM.

Regarding `CCN1CCC2(c3cccc(O)c3)CC1Cc1[nH]c3ccccc3c12` (stereo not drawn), the IC50 is 1260 nM in assay [1], greater than 1000 nM in assay [2] and 233 nM in assay [3]. Further, in assay [6], the Selectivity worked out at 5.4.

For `C=CCN1CCC2(c3cccc(O)c3)CC1Cc1[nH]c3ccccc3c12` (stereo not drawn), the IC50 is 361 nM in assay [1], 2160 nM in assay [2] and 140 nM in assay [3]. The Selectivity in assay [6] turned out to be 2.58.

For the compound `Oc1cccc(C23CCN(CCc4ccccc4)C(Cc4[nH]c5ccccc5c42)C3)c1` (stereo not drawn) [listing 2 of 2 here], the Selectivity in assay [6] was 8.88.

For the compound `CN1CCC2(c3cccc(O)c3)CC(=O)CC1C2` (stereo in doubt; 13) [listing 2 of 2 here], in assay [6], the Selectivity came to 0.03.

For the compound `CCCCCCCN1CCC2(c3cccc(O)c3)CC1Cc1[nH]c3ccccc3c12` (stereo not drawn), the IC50 in assay [1] is 66.6 nM; in assay [2] it was greater than 1000 nM; in assay [3] it was 46.7 nM. In assay [6], the Selectivity worked out at 1.43.

With `Oc1cccc(C23CCN(CCc4ccccc4)C(Cc4[nH]c5ccccc5c42)C3)c1` (single isomer, unassigned; (-)) [listing 1 of 2 here], the IC50 is 25 nM in assay [1], greater than 1000 nM in assay [2] and 6.2 nM in assay [3].

On to `CN1CCC2(c3cccc(O)c3)CCCC1C2` (stereo in doubt; (-)-1) [listing 1 of 2 here], for which the inhibition in assay [8] turned out to be 26%. The Selectivity in assay [6] was less than 0.02.

With `CCCCCN1CCC2(c3cccc(O)c3)CC1Cc1[nH]c3ccccc3c12` (stereo not drawn), the IC50 in assay [1] amounted to 23.5 nM; in assay [2], 993 nM; in assay [3] it was 6.9 nM. Besides, the Selectivity in assay [6] is 3.41.

For the compound `CN1CCC2(c3cccc(O)c3)CC1Cc1[nH]c3ccccc3c12` (single isomer, unassigned; (-)) [listing 1 of 2 here], the IC50 in assay [7] turned out to be 393 nM; in assay [1] it was 14.2 nM; in assay [3], 5.6 nM; in assay [5], 2350 nM.

As for `CN1CCC2(c3cccc(O)c3)CC(=O)CC1C2` (single isomer, unassigned; (-)) [listing 1 of 2 here], the Selectivity in assay [6] is 0.12.

For the compound `CN1CCC2(c3cccc(O)c3)CCCC1C2` (single isomer, unassigned; (+)) [listing 1 of 2 here], the Selectivity in assay [6] is less than 0.02.

With `Oc1cccc(C23CCN(CCc4ccccc4)C(Cc4[nH]c5ccccc5c42)C3)c1` (single isomer, unassigned; (-)) [listing 2 of 2 here], the Selectivity in assay [6] was found to be 4.03.

For the compound `CN1CCC2(c3cccc(O)c3)Cc3[nH]c4ccccc4c3C1C2` (stereo not drawn), the figures for the IC50 in assay [1], in assay [2] and in assay [3] were 43.9 nM, 798 nM and greater than 1000 nM, respectively. Also, the Selectivity in assay [6] was less than 0.04.

With `Oc1cccc(C23CCN(CCc4ccccc4)C(Cc4[nH]c5ccccc5c42)C3)c1` (single isomer, unassigned; (+)) [listing 1 of 2 here], the IC50 was 89.2 nM in assay [1], greater than 1000 nM in assay [2] and greater than 1000 nM in assay [3].

`CN1CCC2(c3cccc(O)c3)CC(=O)CC1C2` (single isomer, unassigned; (+)) [listing 1 of 2 here]: the IC50 came out at 137 nM in assay [1], 5070 nM in assay [2] and 1140 nM in assay [3].

On to `CN1CCC2(c3cccc(O)c3)CC1C[C@@H](NC(=O)c1ccccc1)C2` (stereo partly drawn), for which the IC50 in assay [2] was 5560 nM; in assay [3], 487 nM.

On to `CN1CCC2(c3cccc(O)c3)CC(=O)CC1C2` (single isomer, unassigned; (+)) [listing 2 of 2 here], for which the Selectivity in assay [6] worked out at 0.12.

As to `CN1CCC2(c3cccc(O)c3)CC1C[C@@H](NC(=O)Cc1ccccc1)C2` (stereo partly drawn), the IC50 is 119 nM in assay [1], 2220 nM in assay [2] and 227 nM in assay [3]. In assay [6], the Selectivity worked out at 0.52.

With `CCCCN1CCC2(c3cccc(O)c3)CC1Cc1[nH]c3ccccc3c12` (stereo not drawn), the IC50 in assay [1] is 72.4 nM; in assay [2] it was greater than 1000 nM; in assay [3] it was 18 nM. In addition, in assay [6], the Selectivity came out at 4.02.

For the compound `Oc1cccc(C23CCNC(Cc4[nH]c5ccccc5c42)C3)c1` (stereo not drawn), the IC50 in assay [1] was 357 nM; in assay [2] it was greater than 10000 nM; in assay [3] it was 69.5 nM. Besides, the Selectivity in assay [6] came out at 5.14.

Compound `CN1CCC2(c3cccc(O)c3)Cc3nc4ccccc4cc3C1C2` (stereo not drawn) returned an IC50 in assay [2] of 197 nM.

For the compound `CN1CCC2(c3cccc(O)c3)CCCC1C2` (stereo in doubt; (-)-1) [listing 2 of 2 here], the IC50 in assay [1] was 20.8 nM; in assay [2], 819 nM; in assay [3], greater than 1000 nM; in assay [5], 639 nM.

`CN1CCC2(c3cccc(O)c3)Cc3[nH]c4c(ccc5ccccc54)c3C1C2` (stereo not drawn): the IC50 in assay [1] is 366 nM; in assay [2] it was greater than 1000 nM; in assay [3] it was 1050 nM. For the same compound, the Selectivity in assay [6] came to 0.35.

`CN1CCC2(c3cccc(O)c3)CC1Cc1[nH]c3c(ccc4ccccc43)c12` (stereo not drawn): the IC50 in assay [1] is 208 nM; in assay [2], greater than 1000 nM; in assay [3], 12.6 nM. Also, the Selectivity in assay [6] turned out to be 16.5.

With `CN1CCC2(c3cccc(O)c3)C/C(=N/Nc3ccccc3)CC1C2` (stereo not drawn), the IC50 in assay [1] was determined as 8.7 nM; in assay [2] it was 241 nM; in assay [3] it was 111 nM. In addition, the Selectivity in assay [6] came out at 0.08.

Regarding `CN1CCC2(c3cccc(O)c3)CC1Cc1[nH]c3ccccc3c12` (single isomer, unassigned; (-)) [listing 2 of 2 here], the Selectivity in assay [6] was 2.54.

For the compound `Oc1cccc(C23CCN(Cc4ccccc4)C(Cc4[nH]c5ccccc5c42)C3)c1` (stereo not drawn), the values for the IC50 in assay [1], in assay [2] and in assay [3] were 508 nM, 90 nM and 184 nM, respectively. Further, the Selectivity in assay [6] amounted to 2.76.

Take `CCCCCCN1CCC2(c3cccc(O)c3)CC1Cc1[nH]c3ccccc3c12` (stereo not drawn): the IC50 in assay [1] was 70.6 nM; in assay [2], greater than 1000 nM; in assay [3], 34 nM. In addition, the Selectivity in assay [6] worked out at 2.08.

On to `Oc1cccc(C23CCN(CCc4ccccc4)C(Cc4[nH]c5ccccc5c42)C3)c1` (single isomer, unassigned; (+)) [listing 2 of 2 here], for which the Selectivity in assay [6] was less than 0.09.

`CN1CCC2(c3cccc(O)c3)CC(=O)CC1C2` (single isomer, unassigned; (-)) [listing 2 of 2 here]: the IC50 in assay [1] is 33.5 nM; in assay [2], 981 nM; in assay [3] it was 273 nM.

Take `CN1CCC2(c3cccc(O)c3)CCCC1C2` (single isomer, unassigned; (+)) [listing 2 of 2 here]: the IC50 in assay [7] is 557 nM; in assay [1] it was 21.4 nM; in assay [2], 910 nM; in assay [3] it was greater than 1000 nM; in assay [5] it was 169 nM.

`CCCN1CCC2(c3cccc(O)c3)CC1Cc1[nH]c3ccccc3c12` (stereo not drawn): the results for the IC50 in assay [1], in assay [2] and in assay [3] were 300 nM, greater than 1000 nM and 40.5 nM, respectively. Besides, the Selectivity in assay [6] turned out to be 7.4.

Source of the values: ChEMBL document CHEMBL1128311, “Probes for narcotic receptor-mediated phenomena. 20. Alteration of opioid receptor subtype selectivity of the 5-(3-hydroxyphenyl)morphans by application of the message-address concept: preparation of delta-opioid receptor ligands” (J Med Chem, 1995).
